Experimental data taken from ChEMBL document CHEMBL4041534, “Treatment of Sepsis Pathogenesis with High Mobility Group Box Protein 1-Regulating Anti-inflammatory Agents” (J Med Chem, 2017).
Activity calls are given as the source filed them. No cut-off for these calls is given here.

Key:
[1] = biological target: T1, High mobility group protein B1 (Mus musculus) (UniProt P63158); experiment: Inhibition of HMGB1 translocation from nucleus to cytosol in LPS-stimulated mouse RAW264.7 cells assessed as inhibition of NO release at 10 uM measured after 24 hrs by Griess assay relative to control
T1 sequence (whole entry): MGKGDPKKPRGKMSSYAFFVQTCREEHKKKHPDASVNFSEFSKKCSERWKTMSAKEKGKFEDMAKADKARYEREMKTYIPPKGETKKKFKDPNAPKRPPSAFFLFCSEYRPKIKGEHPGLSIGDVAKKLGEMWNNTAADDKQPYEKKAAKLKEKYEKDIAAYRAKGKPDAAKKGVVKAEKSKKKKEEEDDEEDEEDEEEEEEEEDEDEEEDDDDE
How it was run: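 Raw264.7 cells, seeded 1 day earlier, were moved to serum-free DMEM and exposed to 100 ng/mL LPS with 10 μM compound for 24 h. Supernatant NO was measured with Griess reagent (sulfanilamide/N-(1-naphthyl)ethylenediamine/phosphoric acid) at room temperature, absorbance 548 nm. Inhibition was set against LPS+DMSO wells, blank-corrected, with four control wells. At least three independent experiments.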

[2] = Cytotoxicity against mouse RAW264.7 cells assessed as cell viability at 10 uM in presence of LPS measured after 24 hrs by WST assay relative to control; assay type: cell-based; conditions: read-out: Activity
How it was run: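 Raw264.7 cells, seeded 1 day earlier, were washed into serum-free DMEM and given 100 ng/mL LPS plus compound (10 μM) for 24 h. After the supernatant was removed, wells were refilled with 10% FBS DMEM and WST reagent was added for 20 min at 37 °C. Absorbance was read at 450 nm, and viability is relative to vehicle. At least three independent experiments.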

[3] = biological target: T1, High mobility group protein B1 (Mus musculus); experiment: Inhibition of HMGB1 translocation from nucleus to cytosol in LPS-stimulated mouse RAW264.7 cells assessed as inhibition of TNF-alpha production at 10 uM measured after 4 hrs by ELISA relative to control
How it was run: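 Raw264.7 cells in serum-free DMEM were treated with 100 ng/mL LPS and 10 μM compound (final). After 4 h, medium was diluted in 1% BSA/PBS and secreted TNF-α was quantified by ELISA against a standard curve of TNF-α protein. Inhibition is relative to control. At least three independent experiments.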

[4] = biological target: T1, High mobility group protein B1 (Mus musculus); experiment: Inhibition of HMGB1 nuclear translocation in LPS-stimulated mouse RAW264.7 cells at 20 uM pretreated for 1 hr followed by LPS-induction measured after 2 hrs by Hoechst 33342/TRITC staining based immunofluorescence microscopic method
How it was run: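 Raw264.7 cells on chambered coverglass were pretreated with 20 μM compound for 1 h, then given 500 ng/mL LPS for 2 h. Cells were fixed in 4% paraformaldehyde, permeabilized with methanol at −20 °C, blocked with 2% BSA, and stained with anti-HMGB1 plus TRITC secondary and Hoechst 33342. Imaged by deconvolution fluorescence microscopy. At least three independent experiments.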

[5] = biological target: T1, High mobility group protein B1 (Mus musculus); experiment: Inhibition of HMGB1 nuclear translocation in LPS-stimulated mouse RAW264.7 cells assessed as inhibition of IL-6 production at 10 uM pretreated for 1 hr followed by LPS-induction by Western blot analysis
How it was run: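 Raw264.7 cells were pretreated with 10 μM compound for 1 h, then given 100 ng/mL LPS. IL-6 released into the culture medium was detected by Western blot with ECL chemiluminescence, DMSO as control. At least three independent experiments.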

RAW264.7 = experiment: Cytotoxicity against mouse RAW264.7 cells assessed as reduction in cell viability at >10 uM in presence of LPS measured after 24 hrs by WST assay; assay type: cell-based; conditions: raw264.7, 24 h

| SMILES | inhibition [1] | viability at 24 h, 10 µM [2] | further results |
| --- | --- | --- | --- |
| CC(=O)N1CCC2(CC1)Oc1cc(O)ccc1C1C2=CCn2c(=O)n(-c3ccccc3)c(=O)n21 (stereo unspecified) | 36% |  |  |
| COc1ccc(-n2c(=O)n3n(c2=O)C2C(=CC3)C(C)(C)Oc3cc(O)ccc32)cc1 (stereo unspecified) | 89% | 127% | inhibition [3]: 44% |
| CC1(C)Oc2cc(O)ccc2C2C1=CCn1c(=O)n(-c3ccc(F)cc3)c(=O)n12 (stereo unspecified) | 87% | 109% | inhibition [3]: 44% |
| CC1(C)Oc2cc(O)ccc2C2C1=CCn1c(=O)n(C3CCCCC3)c(=O)n12 (stereo unspecified) | 63% | 117% |  |
| CC1(C)Oc2cc(O)ccc2C2C1=CCn1c(=O)n(-c3ccc(C(C)(C)C)cc3)c(=O)n12 (stereo unspecified) | 99% | 105% | Activity (RAW264.7): Toxic |
| CC1(C)Oc2cc(O)ccc2C2C1C=Cn1c(=O)n(-c3ccccc3)c(=O)n12 (stereo unspecified) | inactive |  |  |

Second part, led by results:

| inhibition [1] | SMILES | viability at 24 h, 10 µM [2] | further results |
| --- | --- | --- | --- |
| 48% | CC1(C)Oc2cc(O)ccc2C2C1=CCn1c(=O)n(-c3ccccc3I)c(=O)n12 (stereo unspecified) | 109% |  |
| 94% | Cc1ccc(-n2c(=O)n3n(c2=O)C2C(=CC3)C(C)(C)Oc3cc(O)ccc32)cc1 (stereo unspecified) | 130% | inhibition [3]: 45%; inhibition [4]: Active; inhibition [5]: Active |
| 26% | COc1ccc2c(c1O)OC(C)(C)C1=CCn3c(=O)n(-c4ccccc4)c(=O)n3C12 (stereo unspecified) |  |  |
| 55% | COc1ccc2c(c1)C1C(=CCn3c(=O)n(-c4ccccc4)c(=O)n31)C(C)(C)O2 (stereo unspecified) |  |  |
| 44% | COc1ccc2c(c1)OC(C)(C)C1=CCn3c(=O)n(-c4ccccc4)c(=O)n3C12 (stereo unspecified) |  |  |
| 52% | CNc1ccc2c(c1)OC(C)(C)C1=CCn3c(=O)n(-c4ccccc4)c(=O)n3C12 (stereo unspecified) |  |  |
| 70% | CC1(C)Oc2cc(O)ccc2C2C1=CCn1c(=O)n(Cc3ccccc3)c(=O)n12 (stereo unspecified) | 106% |  |
